We go through 95 compounds from PubChem BioAssay AID504383 (The Scripps Research Institute Molecular Screening Center, 2011).

The whole screen tested about 2,500 compounds, of which about 1,200 (48%) were called active. The set was probably picked from earlier hits. This is one part of the list. A number with no mark means an inactive call.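 How the source made its calls: active means mean activation above the low control average plus 3 SD, as set in the primary screen (cut at about 12% in these data); inactive means the rest.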

This experiment concerns the target Troponin I, cardiac muscle (Homo sapiens) + Troponin T, cardiac muscle (Homo sapiens) + Troponin C, slow skeletal and cardiac muscles (Homo sapiens) (UniProt P19429+P45379+P63316). The experiment can be described thus: cardiac RTF calcium sensitivity activators, confirmation, biochemical, IANBD-TnC fluorescence, triplicate (AID 504383).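 Further: 0% = DMSO at 0.472 mM calcium and 100% = DMSO at 2.9 mM calcium.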 Particulars: IANBD-labeled cardiac RTF, Ca2+ sensitivity fluorescence; at 7.2 µM; active compounds read high; scaled from EC20 to saturating calcium; tested at EC20 calcium, 0.472 mM. A digest of the protocol:
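Test system: labelled regulated thin filament protein complex. Dosing: single nominal compound dose of 7.2 µM. Benchmarks: EC20 and EC100 calcium wells. Read-out basis: fluorescence gain scaled between EC20 and EC100 calcium controls. Probe or stimulus: submaximal calcium at 0.472 mM (EC20). Technique: fluorescence. Times: 15 min compound exposure, 25 °C.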
Regarding `COc1cccc(C2C(C#N)=C(N)Oc3cc(C)oc(=O)c32)c1OC` (stereo not given), the activation was 23% (active). Turning to `CC(=O)NCC(O)c1ccc([N+](=O)[O-])cc1` (stereo not given), the activation was 7.74%. For `CN1CCCC(OC(=O)c2ccccc2Br)C1` (stereo not given) the value was 67% (active); for `COc1cccc(/C(O)=C/c2nc3ccc(C(=O)NCCc4ccc(Cl)cc4)cc3[nH]c2=O)c1`, 6.19%.

As for `COc1ccc(C(Nc2ccc(S(=O)(=O)NCC3CCCO3)cc2)C(=O)NC(C)(C)C)cc1OC` (stereo not given), the activation was 9.44%. For `O=C(N/N=C/c1sc2ccccc2c1O)c1ccccc1` the value was 66.7% (active); for `COc1cc(/C=C2\CCC(C)C3=C(c4cc(OC)c(OC)c(OC)c4)C(C#N)=C(N)OC32)cc(OC)c1OC` (stereo not given), 36.4% (active); for `Cc1cc(C)c(/C=C2\C(=O)Nc3ccccc32)[nH]1`, 14.2% (active).

As for `CC(=O)Nc1ccc(SCC(=O)NNC(=O)CN(C)S(=O)(=O)c2ccc(C)cc2)cc1`, the activation is 98% (active). For `CN1CC=C2C(C#N)=C(N)C(C#N)(C#N)C(c3ccsc3)C2C1` (stereo not given), the activation was 7.36%. In the case of `CCN(C(=O)c1cnc(NC(C)C)cc1C(F)(F)F)c1ccc(Cl)cc1`, the activation is 4.41%.

In the case of `CCOC(=O)/C(=C/C=C1\Sc2ccccc2N1CC)C(C)=O`, the activation is 190% (active). Take `CCOC(=O)C1C(=O)NC(SCC(N)=O)=C(C#N)C1c1ccccc1OCC` (stereo not given): the activation is 2.57%. Take `Cc1ccc(N=Nc2c(O)[nH]c3ccc(F)cc23)cc1`: the activation was 20.6% (active). For `CCOc1cccc(NC(=O)/C(C#N)=C\c2cn(CC(=O)O)c3ccccc23)c1`, the activation is 7.03%. Take `c1ccc2[nH]c3cc4ncnc4cc3nc2c1`: the activation is 27.5% (active).

`CCN(CC)S(=O)(=O)c1ccc2c(c1)nc(CCC(=O)Nc1ccc3c(c1)OCO3)n2C`: the activation was 8.98%. Regarding `O=c1ccc2c(-c3ccccc3)c3ccc(O)cc3oc-2c1`, the activation is 88.1% (active). For `CCOc1ccc(C(=O)NC2CCN(C(=O)Nc3ccccc3OC)CC2)cc1` the value was 2.1%; for `CSc1nnc(N(CCC#N)CCC#N)s1`, 35.1% (active). As for `COCCN1C(=O)N[C@@H](c2cccc(C(F)(F)F)c2)C(C(=O)OC)=C1C`, the activation is 42.1% (active).

With `O=C(O)CSc1nc2ccccc2nc1Cc1ccccc1F`, the activation is 413% (active).

Take `Cc1ccc(OCc2ccc(C(=O)O)o2)cc1C`: the activation was 4.06%. With `COc1ccc(S(=O)(=O)Nc2cc(C)on2)cc1`, the activation is 57.2% (active). In the case of `NC(=O)C1CCN(C(=O)c2ccc(-c3ccccc3)cc2)CC1`, the activation is 64.1% (active). For `COc1ccc(C2CC(c3ccncc3)=NN2c2ccc(S(N)(=O)=O)cc2)cc1` (stereo not given) the value was 13.1% (active); for `CC(C)(CN1CCc2ccccc2C1)NS(=O)(=O)c1ccc(Cl)cc1`, 2.24%.

Take `CC(O)c1cccc(N=Cc2ccc3ccccc3c2O)c1` (stereo not given): the activation was 13.9% (active). As for `Cc1c(O)c2c3c(cccc3c1O)C(=O)N(c1ccccc1)C2=O`, the activation is 67.4% (active).

For the compound `CCC1(O)C(=O)OCc2c1cc1n(c2=O)Cc2cc3cc(O)ccc3nc2-1` (stereo not given), the activation was 16.1% (active). Turning to `O=C(Nc1ccccc1)NC1CS(=O)(=O)CC1O` (stereo not given), the activation is 149% (active). Take `COc1ccc(N=Cc2c(O)c3ccccc3n2C(C)=O)cc1`: the activation is 13.7% (active). In the case of `O=C(c1ccc(Nc2cccc(C(F)(F)F)c2)nc1)N1CCCC1`, the activation is 168% (active). In the case of `COc1ccccc1C(=O)NN(C)C1=NS(=O)(=O)c2ccccc21`, the activation is 7.92%. For `COc1ccc(C(=O)Nn2cnc3scc(-c4cccs4)c3c2=O)c(O)c1` the value was 29.8% (active); for `C=C1C(=O)O[C@@]23[C@H]1CC[C@@H](C)[C@@H]2CC[C@@]1(C)O[C@@H]31`, 11.9% (active). As for `Cc1n[nH]c(C)c1N1C(=O)c2cccc3c(N4CCCCCC4)ccc(c23)C1=O`, the activation is 5.61%. With `CC(C)C[C@@H](CN=[N+]=[N-])N1CCN(C)CCC1=O`, the activation was -0.6%. Regarding `O=C(NCc1ccc(OC(F)(F)F)cc1)c1cccc2c1C(=O)c1ccc(N3CCCCC3)cc1S2(=O)=O`, the activation is 17.5% (active).

In the case of `O=C(NC1CCCCC1)c1ccccc1NC(=S)NC(=O)C1CCC1`, the activation is 24.5% (active).

Regarding `COC(=O)c1ccc2c(c1)NC1=C(C(=O)CC(C)(C)C1)C(c1ccncc1)N2` (stereo not given), the activation is 9.24%.

On to `O=C1OCC/C1=C\c1ccccc1O`, for which the activation is 3.58%. For `COC(=O)c1ccc(OC)c(OC2CCCC2)c1` the value was 6.45%. Turning to `Cc1cnc(C(=O)Nc2nnc(SCc3c(Cl)cccc3Cl)s2)cn1`, the activation was 15% (active). To `CN(C)c1ccc(/C=C2\SC(=S)N(Nc3ncc(C(F)(F)F)cc3Cl)C2=O)cc1` belongs 7.16%.

On to `CC(=O)Nc1ccc(NC(=O)C(C)OC(=O)/C(C#N)=C/c2ccc(N(C)C)cc2)cc1` (stereo not given), for which the activation is 17% (active).

`C[C@H](CO)N1C[C@H](C)[C@@H](CN(C)Cc2ccncc2)Oc2c(NS(=O)(=O)c3ccc(F)cc3)cccc2C1=O`: the activation was 10.3%. On to `O=c1cc(CN2CCCc3ccccc32)nc2sccn12`, for which the activation was 5.39%. For `CN1CCN(C(=O)c2cc3ccccc3[nH]2)CC1`, the activation is 6.99%. As for `NC(=O)CC(NC(=O)Cc1ccc(Cl)cc1)c1ccc(N2CCN(c3ccccn3)CC2)c([N+](=O)[O-])c1` (stereo not given), the activation is 137% (active).

On to `C/C(=N/NC(=O)c1ccncc1)c1cc2ccc(O)cc2oc1=O`, for which the activation is 4.52%.

In the case of `COC(=O)Cc1ccc(NC(=S)NCCCN2CCOCC2)cc1`, the activation is 2.97%. Turning to `CC(=O)OCCn1c2nc(=O)[nH]c(=O)c-2nc2cc(C)c(C)cc21`, the activation was 1.76%.

Take `O=C(c1ccccc1)N1CCN(C(=O)c2ccccc2)CC1`: the activation is 4.62%.

For the compound `CCN1C/C(=C/c2ccc(N3CCOCC3)cc2)C(=O)/C(=C/c2ccc(N3CCOCC3)cc2)C1`, the activation was 4.14%.

Regarding `O=C(Nc1ccc(C(=O)N2CCOCC2)cc1)Nc1cccc(Cl)c1`, the activation was 47.5% (active).

For `Cc1ccccc1C(=O)NC(=S)NC1CC1`, the activation was 0.94%.

With `CCc1ccc(Nc2n[n+](-c3ccccc3)c(-c3ccc(N(CC)CC)cc3)s2)cc1`, the activation was 5.32%.

As to `Cc1nc(Cl)c2c(n1)NC1=C(O2)C(=O)CCC1`, the activation is 10.5%.

For the compound `O=C(C[n+]1cccc2ccccc21)c1ccccc1`, the activation is 10.7%. Consider `Cc1cc[n+](-c2[nH]c(=O)sc2/C=N/N=C(\[O-])c2ccccc2)cc1C`, for which the activation was 22.1% (active). For `COc1ccc2c3c(cccc13)C(=O)CC2` the value was 18.7% (active).

For `CC(C)C12CN(C(=O)c3ccccc3[N+](=O)[O-])CC(C(C)C)(CN(C(=O)c3ccccc3[N+](=O)[O-])C1)C2=O`, the activation was 6.99%. Regarding `CCN(CC)CCCC(C)n1c2nc(=O)[nH]c(=O)c-2nc2cc(Cl)ccc21` (stereo not given), the activation was 7.49%. For `O=S(=O)(c1ccccc1Cl)N1CCC(Cc2ccccc2)CC1` the value was 10.4%. Take `CN1CCS/C1=C/C=C1\SC(=S)N(CC(=O)O)C1=O`: the activation is 122% (active). For `CCN(CC)CCCNC(=O)CCn1nc(-c2ccc(Cl)cc2)ccc1=O` the value was 7.9%; for `C/C(=N\Nc1nccnc1Cl)c1ccc(Cl)c(Cl)c1`, 5.84%.

Consider `O=C(O)c1ccccc1-c1ccc(/C=C2\SC(=O)N(c3ccccc3)C2=O)o1`, for which the activation was 9.01%. As for `O=C(Nc1ccc(F)cc1)OCCN1CCN(Cc2ccccc2)CCC1=O`, the activation was 5.99%. With `OCCc1c[nH]c2ccccc12`, the activation is 6.66%. Take `COc1ccc(NC(=O)/C(C#N)=C\c2ccc(N3CCOCC3)o2)cc1`: the activation is 32.2% (active).

`CCOC(=O)/C(=C/C1=CC(=C/N(C)C)/C(=O)O1)C(C)=O`: the activation was 87.4% (active). Regarding `O=C(Nc1ccccc1)c1ccc(NCCc2ccccc2)c([N+](=O)[O-])c1`, the activation is 5.71%. Turning to `O=C(O)c1ccccc1CSc1nnnn1-c1ccccc1`, the activation was 51.1% (active). In the case of `O=C(C1=NN(c2ccccc2)C2C(=O)N(c3ccccc3)C(=O)C12)c1ccccc1` (stereo not given), the activation is 3.95%. For `N=c1oc2c3c4c(cc2cc1C(=O)Nc1ccccc1)CCCN4CCC3` the value was 88.7% (active); for `CC1CC(C)CN(C(=O)COC(=O)CCc2nc3ccccc3c(=O)[nH]2)C1` (stereo not given), 8.84%; for `Cc1ccnc(N2C(=O)c3cccc4c([N+](=O)[O-])ccc(c34)C2=O)c1`, 16.1% (active). Turning to `N#C/C(=C/c1ccc(N2CCCCC2)o1)C(=O)Nc1ccc2ccccc2c1`, the activation was 171% (active). For `Cc1cccc2cc3c(N)c(C(=O)N4CCCc5ccccc54)sc3nc12` the value was 6.58%. As for `CCOC(=O)NC1(C(F)(F)F)C(=O)NC(C)=C1C(=O)OC` (stereo not given), the activation is 19.8% (active).

In the case of `O=[n+]1c2c(n([O-])c3cc(F)c(N4CCCC4)cc31)CCCC2`, the activation is 259% (active). In the case of `CC(=O)/C(C=Nc1noc(C)c1Br)=C(\C)O`, the activation is 50.2% (active).

Turning to `CN(C)c1ccc(/C=C/C(=O)c2ccccc2O)cc1`, the activation is 6.07%. Turning to `CC1=CN2C(=N)/C(=C/c3ccc([N+](=O)[O-])o3)C(=O)N=C2S1`, the activation is 14.5% (active).

As for `CCN(c1ccc(N=Cc2c(O)n(Cc3ccc(OC)cc3)c(=O)c3ccccc23)cc1)C(C)C`, the activation was 9.81%.

Regarding `CCOC(=O)c1c(-c2ccccc2)csc1NC(=O)/C(C#N)=C/c1ccc(O)c(OC)c1`, the activation was 23.8% (active).

Take `CN(C)c1ccc(/C=C(/C#N)C(=O)NCc2ccccc2)o1`: the activation is 12.4% (active). Regarding `Cn1nnnc1SCCOc1ccc(C#N)cc1`, the activation is -1.4%. With `CCOC(=O)Cc1csc(NC(=O)c2sc3nc4cc(C)ccc4cc3c2N)n1`, the activation is 71.2% (active).

Regarding `O=c1cc(-c2ccccc2)oc2ccc(Br)cc12`, the activation was 6.06%.

Consider `CCOC(=O)c1c(-c2ccccc2Cl)csc1NC(=O)c1cc(S(=O)(=O)N2CCOCC2)ccc1C`, for which the activation is 12.7% (active). For the compound `COc1ccc2[nH]c(C)c(CCN(Cc3cccs3)C(=S)Nc3ccc(F)cc3)c2c1`, the activation was 12.4% (active). Take `CCOc1ccc(C2OC34CCCCC3C(C#N)(C#N)C2(C#N)C(=N)O4)cc1OC` (stereo not given): the activation was 7.44%.
